Columns and labels:
[1] = Selectivity ratio of IC50 for MDCK cells to EC90 for Influenza A virus Hong Kong/213/2003/H5N1 by virus yield reduction assay; type: ADME, cell-based; settings: dog, mdck
Method in brief: (§1)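 IC50 (50% inhibition of uninfected MDCK cells) divided by EC90 (concentration reducing the infectious virus titer by 90% in the yield reduction assay).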

[2] = Selectivity ratio of IC50 for MDCK cells to EC50 for inhibition of virus-induced cytopathic effect of Influenza A virus Vietnam/1203/ 2004H/H5N1; type: cell-based; settings: dog, mdck
Method in brief: (§2)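 IC50 (50% inhibition of uninfected MDCK cells) divided by EC50 (concentration reducing virus-induced CPE by 50%, scored visually), both from replicate serial-dilution assays.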

Influenza A virus [3] = assay: Antiviral activity against Influenza A virus Wisconsin/67/2005/H3N2 infected MDCK cells assessed as inhibition of virus-induced cytopathic effect after 3 days; type: functional, organism-based, Influenza A virus (A/Wisconsin/67/2005(H3N2)); settings: mdck
Method in brief: (§3)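 Triplicate MDCK (ATCC CCL-34) wells got serial dilutions of compound. They were then inoculated with ≤300 CCID50, enough for ~100% CPE in control wells within 3 days, using the same inoculum for all replicates. CPE was scored visually. EC50 is the concentration reducing CPE by 50%, as the mean of triplicates.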

[4] = Selectivity ratio of IC50 for MDCK cells to EC50 for Influenza A virus Wisconsin/67/2005/H3N2 by neutral red dye uptake assay; type: ADME, cell-based; settings: dog, mdck
Method in brief: (§4)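 Neutral red uptake in MDCK cells: IC50 (50% inhibition of uninfected cells) divided by EC50 (50% inhibition of virus effect), both from replicate serial-dilution assays.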

[5] = Selectivity ratio of IC50 for MDCK cells to EC50 for inhibition of virus-induced cytopathic effect of Influenza B virus Malaysia/2506/2004; type: cell-based; settings: dog, mdck; method in brief: as §2
[6] = test system: Influenza A virus (A/Puerto Rico/8/1934(H1N1)); assay: Antiviral activity against Influenza A virus Solomon Islands/03/2006/H1N1 infected MDCK cells after 3 days by virus yield reduction assay; type: functional, Influenza A virus (A/Solomon Islands/3/2006(H1N1))
Method in brief: (§5)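 Yield reduction assay: MDCK cells got serial compound dilutions and ≤300 CCID50 virus, in triplicate. Progeny virus was titrated. EC90 is the concentration reducing the infectious titer by 90%, as the mean of triplicates.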

[7] = test system: Influenza A virus (A/Puerto Rico/8/1934(H1N1)); assay: Antiviral activity against Influenza A virus Solomon Islands/03/2006/H1N1 infected MDCK cells after 42 to 46 hrs by neutral red dye uptake assay; type: functional, organism-based, Influenza A virus (A/Solomon Islands/3/2006(H1N1)); settings: mdck
Method in brief: (§6)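 Triplicate MDCK wells got serial compound dilutions, then ≤300 CCID50 of virus, with the same inoculum for all replicates. Antiviral effect was read by neutral red dye uptake. EC50 is the concentration giving 50% inhibition of the virus effect, as the mean of triplicates.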

[8] = Selectivity ratio of IC50 for MDCK cells to EC90 for Influenza A virus Wisconsin/67/2005/H3N2 by virus yield reduction assay; type: ADME, cell-based; settings: dog, mdck; method in brief: as §1
[9] = Selectivity ratio of IC50 for MDCK cells to EC90 for Influenza A virus California/07/2009 /H1N1 by virus yield reduction assay; type: ADME, cell-based; settings: dog, mdck; method in brief: as §1
[10] = Selectivity ratio of IC50 for MDCK cells to EC50 for inhibition of virus-induced cytopathic effect of Influenza A virus California/07/2009 /H1N1; type: cell-based; settings: dog, mdck; method in brief: as §2
[11] = Selectivity ratio of IC50 for MDCK cells to EC50 for inhibition of virus-induced cytopathic effect of Influenza A virus Duck/MN/1525/81/H5N1; type: cell-based; settings: dog, mdck; method in brief: as §2
H5N1 subtype [12] = assay: Antiviral activity against Influenza A virus Hong Kong/213/2003/H5N1 infected MDCK cells after 42 to 46 hrs by neutral red dye uptake assay; type: functional, organism-based, Influenza A virus (A/Hong Kong/213/2003(H5N1)); settings: mdck
[13] = Selectivity ratio of IC50 for MDCK cells to EC50 for inhibition of virus-induced cytopathic effect of Influenza A virus Solomon Islands/03/2006/H1N1; type: cell-based; settings: dog, mdck; method in brief: as §2
[14] = Selectivity ratio of IC50 for MDCK cells to EC50 for Influenza B virus Malaysia/2506/2004 by neutral red dye uptake assay; type: ADME, cell-based; settings: dog, mdck; method in brief: as §4
[15] = Selectivity ratio of IC50 for MDCK cells to EC50 for Influenza A virus Hong Kong/213/2003/H5N1 by neutral red dye uptake assay; type: ADME, cell-based; settings: dog, mdck; method in brief: as §4
[16] = Antiviral activity against Influenza A virus Solomon Islands/03/2006/H1N1 infected MDCK cells assessed as inhibition of virus-induced cytopathic effect after 3 days; type: functional, organism-based, Influenza A virus (A/Solomon Islands/3/2006(H1N1)); settings: mdck; method in brief: as §3
[17] = Selectivity ratio of IC50 for MDCK cells to EC90 for Influenza A virus Vietnam/1203/ 2004H/H5N1 by virus yield reduction assay; type: ADME, cell-based; settings: dog, mdck; method in brief: as §1
[18] = Selectivity ratio of IC50 for MDCK cells to EC90 for Influenza A virus Duck/MN/1525/81/H5N1 by virus yield reduction assay; type: ADME, cell-based; settings: dog, mdck; method in brief: as §1
[19] = Selectivity ratio of IC50 for MDCK cells to EC50 for Influenza A virus California/07/2009 /H1N1 by neutral red dye uptake assay; type: ADME, cell-based; settings: dog, mdck; method in brief: as §4
Influenza B virus [20] = assay: Antiviral activity against Influenza B virus Malaysia/2506/2004 infected MDCK cells after 3 days by virus yield reduction assay; type: functional, B/Malaysia/2506/2004; method in brief: as §5
H5N1 subtype [21] = assay: Antiviral activity against Influenza A virus Gull/PA/4175/83/H5N1 infected MDCK cells after 42 to 46 hrs by neutral red dye uptake assay; type: functional, organism-based, Influenza A virus (A/gull/Pennsylvania/4175/83(H5N1)); settings: mdck
Influenza A virus [22] = assay: Antiviral activity against Influenza A virus Vietnam/1203/ 2004H/H5N1 infected MDCK cells assessed as inhibition of virus-induced cytopathic effect after 3 days; type: functional, organism-based, A/Viet Nam/1203/2004(H5N1); settings: mdck
Influenza A virus [23] = assay: Antiviral activity against Influenza A virus Wisconsin/67/2005/H3N2 infected MDCK cells after 3 days by virus yield reduction assay; type: functional, Influenza A virus (A/Wisconsin/67/2005(H3N2)); method in brief: as §5
[24] = Selectivity ratio of IC50 for MDCK cells to EC50 for Influenza A virus Gull/PA/4175/83/H5N1 by neutral red dye uptake assay; type: ADME, cell-based; settings: dog, mdck; method in brief: as §4
Influenza B virus [25] = assay: Antiviral activity against Influenza B virus Malaysia/2506/2004 infected MDCK cells after 42 to 46 hrs by neutral red dye uptake assay; type: functional, organism-based, B/Malaysia/2506/2004; settings: mdck; method in brief: as §6
[26] = Selectivity ratio of IC50 for MDCK cells to EC50 for inhibition of virus-induced cytopathic effect of Influenza A virus Wisconsin/67/2005/H3N2; type: cell-based; settings: dog, mdck; method in brief: as §2
[27] = Selectivity ratio of IC50 for MDCK cells to EC90 for Influenza A virus Solomon Islands/03/2006/H1N1 by virus yield reduction assay; type: ADME, cell-based; settings: dog, mdck; method in brief: as §1
[28] = Selectivity ratio of IC50 for MDCK cells to EC50 for Influenza A virus Solomon Islands/03/2006/H1N1 by neutral red dye uptake assay; type: ADME, cell-based; settings: dog, mdck; method in brief: as §4
Influenza A virus [29] = assay: Antiviral activity against Influenza A virus Vietnam/1203/ 2004H/H5N1 infected MDCK cells after 3 days by virus yield reduction assay; type: functional, A/Viet Nam/1203/2004(H5N1)
H5N1 subtype [30] = assay: Antiviral activity against Influenza A virus Duck/MN/1525/81/H5N1 infected MDCK cells after 3 days by virus yield reduction assay; type: functional, Influenza A virus (A/duck/Minnesota/1525/1981(H5N1))
Influenza B virus [31] = assay: Antiviral activity against Influenza B virus Malaysia/2506/2004 infected MDCK cells assessed as inhibition of virus-induced cytopathic effect after 3 days; type: functional, organism-based, B/Malaysia/2506/2004; settings: mdck; method in brief: as §3
[32] = Selectivity ratio of IC50 for MDCK cells to EC90 for Influenza B virus Malaysia/2506/2004 by virus yield reduction assay; type: ADME, cell-based; settings: dog, mdck; method in brief: as §1
Influenza A virus [33] = assay: Antiviral activity against Influenza A virus Wisconsin/67/2005/H3N2 infected MDCK cells after 42 to 46 hrs by neutral red dye uptake assay; type: functional, organism-based, Influenza A virus (A/Wisconsin/67/2005(H3N2)); settings: mdck; method in brief: as §6
H5N1 subtype [34] = assay: Antiviral activity against Influenza A virus Duck/MN/1525/81/H5N1 infected MDCK cells assessed as inhibition of virus-induced cytopathic effect after 3 days; type: functional, organism-based, Influenza A virus (A/duck/Minnesota/1525/1981(H5N1)); settings: mdck
H5N1 subtype [35] = assay: Antiviral activity against Influenza A virus Gull/PA/4175/83/H5N1 infected MDCK cells assessed as inhibition of virus-induced cytopathic effect after 3 days; type: functional, organism-based, Influenza A virus (A/gull/Pennsylvania/4175/83(H5N1)); settings: mdck
[36] = Selectivity ratio of IC50 for MDCK cells to EC50 for Influenza A virus Vietnam/1203/ 2004H/H5N1 by neutral red dye uptake assay; type: ADME, cell-based; settings: dog, mdck; method in brief: as §4
H5N1 subtype [37] = assay: Antiviral activity against Influenza A virus Duck/MN/1525/81/H5N1 infected MDCK cells after 42 to 46 hrs by neutral red dye uptake assay; type: functional, organism-based, Influenza A virus (A/duck/Minnesota/1525/1981(H5N1)); settings: mdck
[38] = Selectivity ratio of IC50 for MDCK cells to EC50 for inhibition of virus-induced cytopathic effect of Influenza A virus Gull/PA/4175/83/H5N1; type: cell-based; settings: dog, mdck; method in brief: as §2
[39] = Selectivity ratio of IC50 for MDCK cells to EC50 for Influenza A virus Duck/MN/1525/81/H5N1 by neutral red dye uptake assay; type: ADME, cell-based; settings: dog, mdck; method in brief: as §4
Influenza A virus [40] = assay: Antiviral activity against Influenza A virus Vietnam/1203/ 2004H/H5N1 infected MDCK cells after 42 to 46 hrs by neutral red dye uptake assay; type: functional, organism-based, A/Viet Nam/1203/2004(H5N1); settings: mdck
Influenza A virus [41] = assay: Antiviral activity against Influenza A virus California/07/2009 /H1N1 infected MDCK cells after 42 to 46 hrs by neutral red dye uptake assay; type: functional, organism-based, A/California/07/2009(H1N1); settings: mdck
Influenza A virus [42] = assay: Antiviral activity against Influenza A virus California/07/2009 /H1N1 infected MDCK cells assessed as inhibition of virus-induced cytopathic effect after 3 days; type: functional, organism-based, A/California/07/2009(H1N1); settings: mdck
H5N1 subtype [43] = assay: Antiviral activity against Influenza A virus Hong Kong/213/2003/H5N1 infected MDCK cells after 3 days by virus yield reduction assay; type: functional, Influenza A virus (A/Hong Kong/213/2003(H5N1))
Influenza A virus [44] = assay: Antiviral activity against Influenza A virus California/07/2009 /H1N1 infected MDCK cells after 3 days by virus yield reduction assay; type: functional, A/California/07/2009(H1N1)

In the case of `Nc1ccn([C@@H]2C[C@H](CO)[C@@H](O)[C@H]2O)c(=O)n1` (racemic), the Ratio [1] is reported as > 207, the “Ratio IC50/EC50” value [2] is reported as > 414 and the EC50 (Influenza A virus [3]) is reported as 2800 nM. For the same molecule, the “Ratio IC50/EC50” value [4] was > 90, the “Ratio IC50/EC50” value [5] was > 518 and the EC90 [6] was 2300 nM. The EC50 [7] was 2000 nM, the Ratio [8] was > 118 and the Ratio [9] was > 94. The “Ratio IC50/EC50” value [10] was > 276, the “Ratio IC50/EC50” value [11] was > 173 and the EC50 (H5N1 subtype [12]) was 1800 nM. The “Ratio IC50/EC50” value [13] was > 218, the “Ratio IC50/EC50” value [14] was > 318 and the “Ratio IC50/EC50” value [15] was > 230. The EC50 [16] was 1900 nM, the Ratio [17] was > 34 and the Ratio [18] was > 24. For the same molecule, the “Ratio IC50/EC50” value [19] was > 218, the EC90 (Influenza B virus [20]) was 3.8 µM and the EC50 (H5N1 subtype [21]) was 1400 nM. The EC50 (Influenza A virus [22]) was 1000 nM, the EC90 (Influenza A virus [23]) was 3.5 µM and the “Ratio IC50/EC50” value [24] was > 296. The EC50 (Influenza B virus [25]) was 1300 nM, the “Ratio IC50/EC50” value [26] was > 148 and the Ratio [27] was > 180. The “Ratio IC50/EC50” value [28] was > 207, the EC90 (Influenza A virus [29]) was 12.1 µM and the EC90 (H5N1 subtype [30]) was 17.6 µM. The EC50 (Influenza B virus [31]) was 800 nM, the Ratio [32] was > 109 and the EC50 (Influenza A virus [33]) was 4.6 µM. For the same molecule, the EC50 (H5N1 subtype [34]) was 2400 nM, the EC50 (H5N1 subtype [35]) was 1100 nM and the “Ratio IC50/EC50” value [36] was > 143. For the same molecule, the EC50 (H5N1 subtype [37]) was 5 µM, the “Ratio IC50/EC50” value [38] was > 376 and the “Ratio IC50/EC50” value [39] was > 83. The EC50 (Influenza A virus [40]) was 2900 nM, the EC50 (Influenza A virus [41]) was 1900 nM and the EC50 (Influenza A virus [42]) was 1500 nM. It also gave an EC90 (H5N1 subtype [43]) of 2000 nM and an EC90 (Influenza A virus [44]) of 4.4 µM.
